The list is not random: actives were taken first. Their share in the collection is about 1.8%.
Casp6 inh – blocks human caspase-6 cleavage activity. P55212. purified caspase-6, Z-VEID-R110 cleavage fluorescence. inhibition, % at 12.5 µM. 0.53% of 350,000 active. AID 686996;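 active means mean inhibition across replicates at least about 35%, with every replicate also reaching that limit, limit read from the data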
TDP2 inh – TDP2 (human) inhibition, absorbance primary screen; recombinant TDP2, T5PNP hydrolysis, p-nitrophenol absorbance 415 nm; inhibition, % at 12.8 µM; 0.34% of 370,000 active;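 active means inhibition above the mean of all tested compounds plus 3 SD, set per campaign, cut at about 25% in these data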
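Assay system: recombinant human TDP2 / Reagent: T5PNP substrate at 5 mM, a TopII-DNA adduct mimic / Measured by: epi absorbance from released p-nitrophenol / Evaluation: % inhibition relative to enzyme-containing and enzyme-free wells / Control set: enzyme-free and DMSO wells / Replicates: each compound tested once, singlicate / Schedule: enzyme reaction with compound for 2 h at 37 °C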
LEDGF integ inh – blocks HIV-1 LEDGF/p75-dependent DNA integration. TR-FRET IN-LEDGF/p75 DNA integration, Eu/Cy5. inhibition, % at 3.7 µM. 0.64% of 370,000 active;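 active means inhibition above the screen-wide mean plus 3 SD, cut at about 13% in these data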;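 further: signal is the Cy5 over europium emission ratio at 671 and 618 nm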
UHRF1 MBD2 ctr – human UHRF1 methylated DNA binding inhibitors. AID 687016. 0.75% of 370,000 active. inhibition, % at 4.4 µM. UHRF1 binding to methylated oligo, TR-FRET. Q96T88; in the data active means inhibition above about 21%;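 further: UHRF1 SRA domain binding a hemimethylated CpG hairpin DNA probe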
NSD2 inh – NSD2 (human) methyltransferase inhibition. inhibition, % at 12.5 µM. NSD2 peptide methylation, AlphaScreen, 120 min. 0.54% of 310,000 active. O96028; in the data active means inhibition above about 50%
Target sequence (O96028 whole entry, looked up): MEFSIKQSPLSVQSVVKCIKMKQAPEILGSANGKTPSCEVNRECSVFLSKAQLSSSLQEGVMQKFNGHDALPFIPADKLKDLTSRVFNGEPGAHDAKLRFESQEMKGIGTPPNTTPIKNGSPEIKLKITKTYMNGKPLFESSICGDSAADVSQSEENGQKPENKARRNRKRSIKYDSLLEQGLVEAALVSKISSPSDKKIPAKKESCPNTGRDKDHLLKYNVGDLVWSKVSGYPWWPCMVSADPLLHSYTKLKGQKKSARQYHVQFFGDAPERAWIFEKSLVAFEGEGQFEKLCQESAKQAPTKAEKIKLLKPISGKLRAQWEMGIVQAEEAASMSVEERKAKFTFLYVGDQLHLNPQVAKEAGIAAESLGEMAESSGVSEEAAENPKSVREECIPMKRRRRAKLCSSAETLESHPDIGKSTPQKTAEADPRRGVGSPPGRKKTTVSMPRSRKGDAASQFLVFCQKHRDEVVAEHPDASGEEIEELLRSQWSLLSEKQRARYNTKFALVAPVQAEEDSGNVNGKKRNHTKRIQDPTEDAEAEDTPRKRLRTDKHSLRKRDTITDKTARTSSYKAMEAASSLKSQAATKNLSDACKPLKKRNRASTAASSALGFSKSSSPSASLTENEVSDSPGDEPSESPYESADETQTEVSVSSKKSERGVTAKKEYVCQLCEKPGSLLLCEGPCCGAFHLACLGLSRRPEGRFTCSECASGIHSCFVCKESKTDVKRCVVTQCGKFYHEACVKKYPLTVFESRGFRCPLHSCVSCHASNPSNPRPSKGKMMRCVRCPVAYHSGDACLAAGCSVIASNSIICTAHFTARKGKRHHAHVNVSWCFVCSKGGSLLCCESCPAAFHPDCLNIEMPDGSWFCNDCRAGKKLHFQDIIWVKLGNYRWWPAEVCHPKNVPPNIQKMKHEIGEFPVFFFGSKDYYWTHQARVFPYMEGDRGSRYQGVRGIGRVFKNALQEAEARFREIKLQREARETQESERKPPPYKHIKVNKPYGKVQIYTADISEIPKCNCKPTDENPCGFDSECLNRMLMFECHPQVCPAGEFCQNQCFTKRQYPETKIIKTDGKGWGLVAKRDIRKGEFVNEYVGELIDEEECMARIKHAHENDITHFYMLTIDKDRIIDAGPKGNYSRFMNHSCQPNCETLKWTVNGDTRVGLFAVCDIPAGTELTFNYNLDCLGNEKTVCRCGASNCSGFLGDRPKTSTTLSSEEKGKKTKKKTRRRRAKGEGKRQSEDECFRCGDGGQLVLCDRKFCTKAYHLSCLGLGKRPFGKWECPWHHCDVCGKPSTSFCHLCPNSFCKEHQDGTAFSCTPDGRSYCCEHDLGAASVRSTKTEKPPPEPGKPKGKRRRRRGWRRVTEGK
MBD2 DNA inh – MBD2-methylated oligo binding inhibition. Q9UBB5. TR-FRET, MBD2 binding to methylated oligonucleotide. inhibition, % at 4.4 µM. 0.31% of 370,000 active; in the data active means inhibition above about 13%
Alpha artifact – AlphaScreen assay artifact in NSD2 counter-screen; 9.4% of 1,500 active; AC35, µM (highest dose often 10 µM); shares compounds with NSD2 inh; AlphaScreen artifact counterscreen, preloaded methylated H4 peptide; call rule not given here
Hits are given with their value; 0 = inactive; - = no result shown.

SMILES | Casp6 inh | TDP2 inh | LEDGF integ inh | UHRF1 MBD2 ctr | NSD2 inh | MBD2 DNA inh | Alpha artifact
Cc1ccccc1N=Nc1ccc(O)c2ncccc12 | 0 | 0 | 0 | 0 | 0 | 0 | -
COc1ccc(C(=O)NCc2nnc(SCC(=O)Nc3cc(C)cc(C)c3)o2)cc1OC | - | 0 | 0 | 0 | 75.0 | 0 | 0
Cc1cc(C)nc(NS(=O)(=O)c2ccc(-n3cccc3)cc2)n1 | - | 0 | 0 | 0 | 72.7 | 0 | 0
O=Cc1cc([B-](F)(F)F)cs1 | 0 | 0 | 0 | 0 | - | 0 | -
CO[C@H]1CN(C)C(=O)c2cc(NS(=O)(=O)c3ccc(C)cc3)ccc2OC[C@@H](C)N(C(=O)NC(C)C)C[C@@H]1C | 0 | - | - | - | - | - | -
Cc1ccc(C#N)c(SCc2ccccc2F)n1 | 0 | 0 | 0 | 0 | 60.4 | 0 | 0
COc1ccc(NC(=O)Nc2ccc3c(c2)C(=O)N([C@H](C)CO)C[C@@H](C)[C@@H](CN(C)S(=O)(=O)c2cccs2)OCCCC[C@H](C)O3)cc1 | 0 | - | - | - | - | - | -
Cc1cc(N(C)C)ccc1[N+](=O)[O-] | 0 | 0 | 0 | 0 | 0 | 0 | -
COc1ccccc1NC(=O)c1ccc(NC(=O)C2COc3ccccc3O2)cc1 (stereo not drawn) | 0 | 0 | 0 | 0 | 76.1 | 0 | 0
CCN(CC)CCCNc1ncnc2scc(-c3ccc(F)cc3)c12 | 0 | 0 | 0 | 0 | 62.7 | 0 | 0
Cc1ccc(Cn2c(SCC(=O)N3CC(=O)Nc4ccccc43)nc3ccccc3c2=O)cc1 | 0 | 0 | 0 | 0 | 60.5 | 0 | 0
COc1cccc(C(=O)Nc2ccc3c(c2)C(=O)N(C)C[C@H](OC)[C@@H](C)CN(C(C)=O)[C@H](C)CO3)c1 | 0 | - | - | - | - | - | -
C[C@@H]1CN([C@@H](C)CO)C(=O)c2cc(C#CC3CCCC3)cnc2O[C@H]1CN(C)S(C)(=O)=O | 0 | - | - | - | - | - | -
Cc1ccc(S(=O)(=O)Nc2ccc3c(c2)C(=O)N([C@@H](C)CO)C[C@@H](C)[C@H](CN(C)C(=O)Nc2ccc(C(F)(F)F)cc2)O3)cc1 | 0 | - | - | - | - | - | -
Cc1noc(C)c1NC(=O)Nc1ccc2c(c1)CC(=O)N([C@@H](C)CO)C[C@H](C)[C@H](CN(C)S(=O)(=O)c1ccc(Cl)cc1)O2 | 0 | - | - | - | - | - | -
O=C(NNC(=O)c1cccs1)c1ccc(Cl)c([N+](=O)[O-])c1 | 0 | 0 | 0 | 0 | 53.8 | 0 | 0
COc1ccc(C(=O)C(OC(=O)c2ccc(C)c(NC(C)=O)c2)c2ccccc2)cc1 (stereo not drawn) | - | 0 | 0 | 0 | 50.3 | 0 | 0
CC(C)CC#Cc1ccc2c(c1)O[C@@H](CN(C)C)[C@H](C)CN([C@H](C)CO)S2(=O)=O | 0 | - | - | - | - | - | -
O=C(NCC[C@H]1CC[C@@H](NC(=O)c2cnccn2)[C@@H](CO)O1)Nc1ccc(F)cc1 | 0 | - | - | - | - | - | -
COc1ccccc1CNC(=O)C1CCN(S(=O)(=O)c2ccc3c(c2)CC(C)N3C(C)=O)CC1 (stereo not drawn) | 0 | 0 | 0 | 0 | - | 0 | -
O=C1NC(=S)S/C1=C\c1cc2ccccc2nc1N1CCCCC1 | 0 | 0 | 0 | 78.4 | 83.3 | 0 | 0
Cc1ccc(S(=O)(=O)N2CCC(NC(=O)c3cccnc3)CC2)cc1Cl | 0 | 0 | 0 | 0 | 63.4 | 0 | 0
O=C(NCc1ccco1)c1ccc(CS(=O)(=O)c2ccc(Cl)cc2)o1 | - | - | - | - | 0 | - | -
Oc1ccc(/C=N/N(c2ccccc2)c2ccccc2)cc1O | 0 | 0 | 0 | 0 | 0 | 0 | -
CNCCCOc1ccc2c(c1)CCC2 | 0 | 0 | 0 | 0 | 61.1 | 0 | 0
SMILES | Casp6 inh | TDP2 inh | LEDGF integ inh | UHRF1 MBD2 ctr | NSD2 inh | MBD2 DNA inh | Alpha artifact
COc1cc(C(=O)NC2CCCc3ccccc32)cc(OC)c1OC (stereo not drawn) | 0 | 0 | 0 | 0 | 102.2 | 0 | 0
O=C(Cn1cnc2c(OCc3ccccc3)ncnc21)NCc1ccc2[nH]ccc2c1 | 0 | 0 | 0 | 0 | - | 0 | -
Nc1nc(COC(=O)C2CC(=O)N(Cc3ccccc3)C2)nc(Nc2ccccc2)n1 (stereo not drawn) | 0 | 0 | 0 | 0 | 0 | 0 | -
CCN1[C@H](C(=O)NC2CCCC2)[C@@H](CO)[C@@H]2Cn3c(ccc(-c4ccccc4F)c3=O)[C@@H]21 | 0 | - | - | - | - | - | -
CCNC(=O)C[C@H]1CC[C@H](NC(=O)C2CCC2)[C@@H](CO)O1 | 0 | - | - | - | - | - | -
O=C(OCc1ccccc1)/C(=C/c1cccc2ccccc12)NC(=O)c1ccccc1 | - | 0 | 0 | 0 | 0 | 0 | -
CCc1ccc(N2C(=O)C3C(C2=O)N2CCCN2C3c2ccccc2)cc1 (stereo not drawn) | 0 | 0 | 0 | 0 | 63.7 | 0 | 0
Cc1ccc(N2C(=O)C3C(C2=O)N2CCCN2C3c2ccccc2)cc1C (stereo not drawn) | 0 | 0 | 0 | 0 | 0 | 0 | -
Cc1cc(C)nc(NS(=O)(=O)c2ccc(Br)cc2)n1 | - | 0 | 0 | 0 | 0 | 0 | -
CNC[C@@H]1Oc2ccc(NC(=O)NC(C)C)cc2C(=O)N([C@@H](C)CO)C[C@H]1C | 0 | - | - | - | - | - | -
C[C@@H]1CN([C@@H](C)CO)S(=O)(=O)c2ccc(-c3cccc(C#N)c3)cc2O[C@H]1CN(C)C(=O)c1ccc(F)cc1 | 0 | - | - | - | - | - | -
Cc1ccc(Cn2c(SCC(=O)NCC3CCCO3)nc3c2c(=O)n(C)c(=O)n3C)cc1 (stereo not drawn) | 0 | 0 | 0 | 0 | 50.6 | 0 | 0
COc1ccc(NS(=O)(=O)c2cc(OC)ccc2OC)cc1 | 0 | 0 | 0 | 0 | 0 | 0 | -
O=Nc1ccc(O)c2ncccc12 | 0 | 0 | 0 | 0 | 64.2 | 0 | 0
O=S(=O)(O)c1cccc2c(N=Nc3ccc(O)c4ncccc34)cccc12 | 0 | - | - | - | 66.2 | - | 0
O=CNc1cc(-c2cccc(F)c2)cn2c(-c3ccc(F)cc3)cnc12 | 0 | 0 | 0 | 0 | 0 | 0 | -
CCC(=O)N1CC2(CCN(C(C)=O)CC2)c2c([nH]c3cc(OC)ccc23)[C@@H]1CO | 0 | - | - | - | - | - | -
COC(=O)c1nn(C)c(=O)[nH]c1=O | 0 | 0 | 0 | 0 | 51.1 | 0 | 0
Fc1ccc(/C=N/NC(=S)Nc2cccnc2)cc1F | 0 | 0 | 0 | 0 | 0 | 0 | -
O=C(COc1ccc(Cl)cc1)OCC(=O)N1CCCC1 | - | 0 | 0 | 0 | 0 | 0 | -
COc1ccc(/C=C(\C#N)C(=O)N2COCC2(C)C)cc1 | 0 | 0 | 0 | 0 | 59.4 | 0 | 0
Cc1ccc(C)n1-c1cc([N+](=O)[O-])ccc1-n1ccnc1 | 0 | 0 | 0 | 0 | 0 | 0 | -
O=C1C(Cl)=C(NCCN2CCCCC2)C(=O)c2ccccc21 | - | - | - | - | 57.9 | - | 0

Screening results: PubChem, several laboratories
